In brackets after ≈: the same amount, converted by molar mass.

For one experiment, the system named is XF498. Description: Cytotoxicity against human XF498 cells. Type of experiment: functional. Conditions: read-out: ED50 (the source's name).
Another experiment concerns A549. Description: Cytotoxicity against human A549 cells. Type of experiment: functional. The following applies: read-out: ED50 (the source's name).
The subject of experiment [1] is Nucleic Acid. The experiment in a line: Inhibition of SV40 DNA replication at 40 uM. Type of experiment: nucleic-acid assay. The following applies: Betapolyomavirus macacae. The essentials:
(§1)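 Cell-free SV40 origin (pUC) plasmid replication in 40 mM creatine phosphate-di-Tris pH 7.7 with creatine kinase, 7 mM MgCl2, 0.5 mM DTT, 4 mM ATP, 200 µM UTP/GTP/CTP, 100 µM dATP/dGTP/dCTP, 25 µM [3H]dTTP, 0.6 µg SV40 T-Ag and replication proteins. Incubation 90 min at 37 °C; acid-insoluble radioactivity counted. Products checked with [α-32P]dATP on agarose gel.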

In the next experiment the test system is SK-OV-3. Description: Cytotoxicity against human SKOV3 cells. Type of experiment: functional. Conditions: read-out: ED50 (the source's name).
Experiment [2] concerns Nucleic Acid. The experiment in a line: Inhibition of SV40 DNA replication at 20 uM. Type of experiment: nucleic-acid assay. Conditions: Betapolyomavirus macacae. The essentials: as §1
The test system of a further experiment is HCT-15. The experiment in a line: Cytotoxicity against human HCT15 cells. Type of experiment: functional. Conditions: read-out: ED50 (the source's name).
The subject of a further experiment is SK-MEL-2. Description: Cytotoxicity against human SK-MEL-2 cells. Type of experiment: functional. The following applies: read-out: ED50 (the source's name).

Turning to `C#CCCCCCCCCCCCCCCCCC/C=C\CCCC/C=C\CCCCC#C[C@@H](O)C#CCCCCCCCC[C@@H](O)C#C` [PETROTETRAYNDIOL F], the EC50 in the experiment on XF498 was 4.3 µg/mL (≈ 6.39 µM); in the experiment with A549, 3.7 µg/mL (≈ 5.5 µM); with SK-OV-3, 3.8 µg/mL (≈ 5.65 µM); in the experiment with HCT-15, 3.4 µg/mL (≈ 5.05 µM); with SK-MEL-2, 1.1 µg/mL (≈ 1.63 µM). Besides, the inhibition (in general, the share of the control response that was lost under treatment) is 48% with Nucleic Acid [1] and 16% in the experiment on Nucleic Acid [2].

As to `C#C/C=C\CCCCCCCCCCCCCCCC/C=C\CCCC/C=C\CCCCC#C[C@@H](O)C#CCCCCCC/C=C/[C@H](O)C#C`, the EC50 came to 5.8 µg/mL (≈ 8.49 µM) with XF498; 5.2 µg/mL (≈ 7.61 µM) in the experiment with A549; 5.1 µg/mL (≈ 7.47 µM) in the experiment with SK-OV-3; 3.9 µg/mL (≈ 5.71 µM) in the experiment with HCT-15; 1.6 µg/mL (≈ 2.34 µM) with SK-MEL-2. In addition, the inhibition was 38% with Nucleic Acid [1] and 21% with Nucleic Acid [2].

Turning to `C#C/C=C\CCCCCCCCCCCCCC/C=C\CCCCC(O)/C=C/CCCC#C[C@H](O)C#CCCCCCC/C=C/[C@H](O)C#C` (stereo not given in full), the EC50 in the experiment with XF498 amounted to 4.7 µg/mL (≈ 7 µM); in the experiment with A549, 10 µg/mL (≈ 14.9 µM); in the experiment on SK-OV-3, 1.8 µg/mL (≈ 2.68 µM); in the experiment with HCT-15 it was 4 µg/mL (≈ 5.96 µM); in the experiment with SK-MEL-2, 1.3 µg/mL (≈ 1.94 µM). Moreover, the inhibition with Nucleic Acid [1] amounted to 36%; in the experiment with Nucleic Acid [2], 9%.

Consider `C#C/C=C\CCCCCCCCCCCCC/C=C/C(O)CCCC/C=C\CCCCC#C[C@H](O)C#CCCCCCC/C=C/[C@H](O)C#C` (stereo not given in full), for which the EC50 with XF498 was 3.5 µg/mL (≈ 5.22 µM); with A549, 4 µg/mL (≈ 5.96 µM); in the experiment with SK-OV-3 it was 1.2 µg/mL (≈ 1.79 µM); with HCT-15, 1.4 µg/mL (≈ 2.09 µM); with SK-MEL-2 it was 0.5 µg/mL (≈ 0.745 µM). Further, the inhibition is 55% in the experiment with Nucleic Acid [1] and 8% with Nucleic Acid [2].

As to `C#C/C=C\CCCCCCCCCCCCCCC(O)/C=C/CCC/C=C\CCCCC#C[C@H](O)C#CCCCCCC/C=C/[C@H](O)C#C` (stereo not given in full), the EC50 in the experiment with XF498 is 3.5 µg/mL (≈ 5.22 µM); in the experiment with A549, 4 µg/mL (≈ 5.96 µM); with SK-OV-3, 1.2 µg/mL (≈ 1.79 µM); in the experiment on HCT-15, 1.4 µg/mL (≈ 2.09 µM); in the experiment with SK-MEL-2, 0.5 µg/mL (≈ 0.745 µM). Also, the inhibition in the experiment with Nucleic Acid [1] stood at 55%; in the experiment on Nucleic Acid [2], 8%.

Source of the values: ChEMBL document CHEMBL1156395, “Cytotoxic polyacetylenic alcohols from the marine sponge Petrosia species” (2001).
